{"data": "Experimental data gathered from unrelated publications", "target": "Histamine H3 receptor (HRH3, Homo sapiens, UniProt Q9Y5N1)", "note": "Protocols differ between the studies behind these lines."}
{"SMILES": "N#CC1(c2ccccn2)CCN(Cc2cc(C(=O)O)c(=O)n3ccccc23)CC1", "read-out": "cell-free assay", "tested at": "10 µM", "inhibition [%]": 4.08}
{"SMILES": "C[C@H](C(=O)N[C@H]1COc2ccccc2[C@@H]1S(C)(=O)=O)c1ccc(F)cc1", "read-out": "cell-free assay", "tested at": "10 µM", "inhibition [%]": 1}
{"SMILES": "Cc1c(N2CCNCC2)nc2ccc(Br)cc2c1C(=O)NC[C@H](CCC(=O)O)c1ccccc1Cl", "read-out": "ligand displacement", "tested at": "10 µM", "inhibition [%]": 16.9}
{"SMILES": "O=C(Nc1cccnn1)N1CCN([C@@H]2CCOc3cc(C(F)(F)F)ccc32)CC1", "read-out": "cell-free assay", "tested at": "20 µM", "inhibition [%]": 11}
{"SMILES": "c1ccc(C(NCCNC(c2ccccc2)c2ccccc2)c2ccccc2)cc1", "read-out": "cell-free assay", "tested at": "10 µM", "inhibition [%]": 1}
{"SMILES": "CC(C)N1CCC[C@H]1CNC(=O)c1cn(C2CCCC2)c(=O)c2c1c1ccccc1n2C", "read-out": "ligand displacement", "method": "radioligand", "tested at": "10 µM", "inhibition [%]": 26}
{"SMILES": "CN(CCN1CCC(OC(=O)Nc2ccccc2-c2ccccc2)CC1)C(=O)c1ccc(CN2CCC(C(N)=O)CC2)cc1", "read-out": "ligand displacement", "method": "radioligand", "tested at": "1 µM", "inhibition [%]": 72}
{"SMILES": "COCc1c(-c2cc3cc(C)cc(OC)c3s2)c2c(N)ncnn2c1CN1CCNC(=O)C1", "read-out": "ligand displacement", "method": "radioligand", "tested at": "10 µM", "inhibition [%]": -8}
